Series [1] deals with Human immunodeficiency virus type 1 reverse transcriptase (Human immunodeficiency virus 1, UniProt Q72547). The series is described as follows: Inhibition of HIV-1 recombinant reverse transcriptase after 1 hr by streptavidinalkaline phosphatase reporter system. In outline:
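Highly purified recombinant HIV-1 RT with a poly(rA)/oligo(dT)15 homopolymer template. SA-ALP was added, then PNPP (1 mg/mL, pH 9.5) for 30 min at 37 °C, stopped with NaOH. IC50 is the mean of three experiments.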

A short description of series [2]: Cytotoxicity against human TZM-bl cells after 3 days by XTT assay. The format is cell-based. A general note: Formazan colour is commonly taken as a measure of viable cells.
The test system of series [3] is Human immunodeficiency virus 1. Nature of the series: Antiviral activity against wild-type HIV-1 SF33 infected in human TZM-bl cells after 7 days by ELISA. The format is functional, organism-based. Particulars: Human immunodeficiency virus 1, SF33, TZM-bl, 168 h. The gist of the method:
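TZM-bl cells (4 × 10⁴/well) were infected with 200 TCID₅₀ of HIV-1 SF33 for 2 h at 37 °C. Serially diluted compounds were then added and incubation continued 7 days at 37 °C. p24 was measured by ELISA.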
Background: In an ELISA, binding on a coated surface is turned into a signal by an enzyme label.

A short description of series [4]: Selectivity index, ratio of CC50 for human TZM-bl cells to EC50 for wild-type HIV-1 SF33. It is filed as toxicity, cell-based. Particulars: read-out: Ratio CC50/EC50. The gist of the method: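 SI is calculated as CC50 in TZM-bl cells divided by EC50 against HIV-1 SF33 infection.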

A word on the IC50: it is the concentration needed to halve the response being measured. In the case of `Cc1ccc(Sc2cc(CCc3ccccc3)[nH]c(=O)c2I)cc1`, in series [1], the IC50 came out at 12 µM.

On to `O=c1[nH]c(CCc2ccccc2)cc(NC2CCCCC2)c1I`, for which the IC50 in series [1] is 15.2 µM.

As a reminder, the CC50 is the concentration at which the toxic effect on the cells reaches its halfway point. Read a high CC50 as lower toxicity to the cells. One may read the EC50 as the midpoint of the concentration-response curve. Lower therefore signals higher potency in that assay. In turn, `CC1CCCCC1Nc1cc(CCc2ccccc2)[nH]c(=O)c1I` (stereo unspecified) displayed a cytotoxic concentration (CC50) at 72 h in series [2] of 50.2 µM. Besides, the EC50 in series [3] was 2.71 µM. The IC50 in series [1] came out at 0.42 µM. In addition, in series [4], the selectivity ratio is 18.5.

On to `O=c1[nH]c(CCc2ccccc2)cc(NC2CCCC2)c1I`, for which the half-inhibitory concentration (IC50) in series [1] stood at 24 µM.

Regarding `O=c1[nH]c(CCc2ccccc2)cc(Nc2ccccc2)c1I`, the 50% inhibitory concentration (IC50) in series [1] is 8.14 µM.

Consider `O=c1[nH]c(CCc2ccccc2)cc(Sc2ccccc2)c1I`, for which the concentration for half-maximal inhibition (IC50) in series [1] is 20.3 µM.

Take `O=c1[nH]c(CCc2ccccc2)cc(Oc2ccccc2)c1I`: the CC50 at 72 h in series [2] stood at 181 µM. Besides, the half-maximal effective concentration (EC50) in series [3] is 0.15 µM. Further, in series [1], the IC50 was 0.29 µM. Further, in series [4], the selectivity ratio amounted to 1200.

As to `CC(C)c1c(Oc2ccccc2)cc(CCc2ccccc2)[nH]c1=O`, the cytotoxic concentration (CC50) at 72 h in series [2] came out at 195 µM. In series [3], the EC50 amounted to 0.0563 µM. Moreover, the IC50 in series [1] came out at 0.089 µM. In addition, the selectivity ratio in series [4] came to 3470.

For `Cc1ccc(Sc2cc(CCc3ccccc3)[nH]c(=O)c2Br)cc1`, the half-maximal inhibitory concentration (IC50) in series [1] turned out to be 16.9 µM.

Take `O=c1[nH]c(CCc2ccccc2)cc(NC2CCCCC2)c1Br`: the IC50 in series [1] came to 40.3 µM.

`CC1CCCCC1Nc1cc(CCc2ccccc2)[nH]c(=O)c1Br` (stereo unspecified) displayed a CC50 at 72 h in series [2] of 131 µM. In series [3], this molecule came in with an EC50 of 13.7 µM. Moreover, the concentration for half-maximal inhibition (IC50) in series [1] was determined as 0.68 µM. In addition, the selectivity ratio in series [4] was 9.6.

Turning to `O=c1[nH]c(CCc2ccccc2)cc(NC2CCCC2)c1Br`, the 50% inhibitory concentration (IC50) in series [1] was found to be 43.3 µM.

`O=c1[nH]c(CCc2ccccc2)cc(Nc2ccccc2)c1Br`: the IC50 in series [1] came to 11.3 µM.

Regarding `O=c1[nH]c(CCc2ccccc2)cc(Sc2ccccc2)c1Br`, the 50% inhibitory concentration (IC50) in series [1] is 57.1 µM.

With `CN(C)c1c(Sc2ccccc2)cc(CCc2ccccc2)[nH]c1=O`, the 50% inhibitory concentration (IC50) in series [1] is 15.2 µM.

`CC(C)c1c(Sc2ccccc2)cc(CCc2ccccc2)[nH]c1=O` returned a CC50 at 72 h in series [2] of 136 µM. This molecule registered a 50% effective concentration (EC50) in series [3] of 0.136 µM. Also, in series [1], the half-inhibitory concentration (IC50) is 0.093 µM. In addition, the selectivity ratio in series [4] is 998.

Source of the values: ChEMBL document CHEMBL3352518, “Synthesis and biological evaluation of pyridinone analogues as novel potent HIV-1 NNRTIs” (Bioorg Med Chem, 2015).
